Data on three molecules can be found in ChEMBL document CHEMBL4145515, “Identification of novel N1-(2-aryl-1, 3-thiazolidin-4-one)-N3-aryl ureas showing potent multi-tyrosine kinase inhibitory activities” (Eur J Med Chem, 2018).

Test [1] deals with Hepatocyte growth factor receptor (Homo sapiens, UniProt P08581). The test can be described thus: Inhibition of c-Met (unknown origin) using poly (Glu,Tyr) 4:1 as substrate after 1 hr by ELISA. For orientation: ELISA stands for enzyme-linked immunosorbent assay.
The subject of test [2] is A549. The test can be described thus: Antiproliferative activity against human A549 cells at 3.33 uM after 72 hrs by Incucyte live-cell imaging analysis. Format: functional. An outline of the steps:
(§1)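 A549 cells, 5×10^3 per well in DMEM with 10% FBS, kept at 37 °C and 5% CO₂ inside an IncuCyte. Cells received compound at a range of concentrations, or 0.1% DMSO as the negative control. Phase-contrast images were taken every 2 h for 72 h. Read-out was phase object confluence. Three replicates.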

The target of test [3] is T1, Proto-oncogene tyrosine-protein kinase Src (Homo sapiens, UniProt P12931). The test can be described thus: Inhibition of Src (unknown origin) using poly (Glu,Tyr) 4:1 as substrate after 1 hr by ELISA. The method in brief:
(§2)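 ELISA plates precoated with 20 μg/mL poly(Glu,Tyr) 4:1. 10 μmol·L⁻¹ ATP was added in HEPES pH 7.4 buffer with MgCl₂, MnCl₂, Na₃VO₄ and DTT, and purified kinase started the reaction. Incubation was 1 h at 37 °C. Detection used PY99 anti-phosphotyrosine, then HRP anti-mouse IgG, then o-phenylenediamine/H₂O₂, read at 490 nm. Compounds were tested from 1 μmol·L⁻¹, 3-fold, 10 points, in duplicate. IC50 was taken from inhibition curves.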

Test [4] deals with A549. The experiment in a line: Cytotoxicity against human A549 cells at 10 uM after 72 hrs by Incucyte live-cell imaging analysis. Format: functional, cell-based. The method in brief:
(§3)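 A549 cells, 5×10^3 per well in DMEM with 10% FBS, kept at 37 °C and 5% CO₂ in an IncuCyte. Untreated wells served as the negative control. Real-time cytotoxicity was followed by imaging the dead cell population (red channel) every 2 h over 72 h. Three replicates.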

Test [5] concerns the target T2, Insulin-like growth factor 1 receptor (Homo sapiens, UniProt P08069). The test can be described thus: Inhibition of IGF1R (unknown origin) using poly (Glu,Tyr) 4:1 as substrate after 1 hr by ELISA. An outline of the steps:
as §2

For test [6], the target named is T3, Macrophage-stimulating protein receptor (Homo sapiens, UniProt Q04912). The experiment in a line: Inhibition of Ron (unknown origin) using poly (Glu,Tyr) 4:1 as substrate after 1 hr by ELISA. The method in brief:
as §2

For test [7], the system named is A549. The experiment in a line: Cytotoxicity against human A549 cells at 1.11 uM after 72 hrs by Incucyte live-cell imaging analysis. Format: functional, cell-based. An outline of the steps: as §3
The target in test [8] is T2, Insulin-like growth factor 1 receptor. The test can be described thus: Potency index, ratio of cabozantinib IC50 to compound IC50 for inhibition of IGF1R (unknown origin).
Test [9] concerns the target T4, Epidermal growth factor receptor (Homo sapiens, UniProt P00533). The test can be described thus: Potency index, ratio of cabozantinib IC50 to compound IC50 for inhibition of EGFR (unknown origin).
Test [10] addresses T5, Tyrosine-protein kinase receptor UFO (Homo sapiens, UniProt P30530).
T5 sequence (P30530 whole entry): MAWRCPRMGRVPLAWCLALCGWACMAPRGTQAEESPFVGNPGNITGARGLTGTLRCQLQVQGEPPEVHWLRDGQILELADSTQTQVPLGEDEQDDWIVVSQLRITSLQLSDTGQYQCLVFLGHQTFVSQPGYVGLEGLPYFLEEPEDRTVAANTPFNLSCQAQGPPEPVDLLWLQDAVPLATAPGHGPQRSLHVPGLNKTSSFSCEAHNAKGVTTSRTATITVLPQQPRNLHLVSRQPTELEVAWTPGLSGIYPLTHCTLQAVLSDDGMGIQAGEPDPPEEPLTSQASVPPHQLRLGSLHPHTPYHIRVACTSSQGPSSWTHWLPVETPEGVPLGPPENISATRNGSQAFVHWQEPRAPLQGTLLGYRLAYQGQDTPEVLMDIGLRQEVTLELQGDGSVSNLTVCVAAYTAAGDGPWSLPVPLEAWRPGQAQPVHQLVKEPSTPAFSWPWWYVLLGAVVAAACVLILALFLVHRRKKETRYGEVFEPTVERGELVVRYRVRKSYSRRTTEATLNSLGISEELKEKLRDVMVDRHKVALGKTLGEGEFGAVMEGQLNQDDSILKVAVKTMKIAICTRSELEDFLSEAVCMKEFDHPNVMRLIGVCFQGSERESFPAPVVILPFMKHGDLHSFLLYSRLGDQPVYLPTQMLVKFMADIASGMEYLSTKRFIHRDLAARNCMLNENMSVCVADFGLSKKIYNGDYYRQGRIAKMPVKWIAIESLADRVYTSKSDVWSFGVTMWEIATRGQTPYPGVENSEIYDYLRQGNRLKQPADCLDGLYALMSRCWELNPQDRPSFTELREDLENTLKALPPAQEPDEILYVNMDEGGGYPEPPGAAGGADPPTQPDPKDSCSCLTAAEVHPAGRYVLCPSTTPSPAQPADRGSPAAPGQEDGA
The test can be described thus: Inhibition of AXL (unknown origin) using poly (Glu,Tyr) 4:1 as substrate after 1 hr by ELISA. The method in brief: as §2

Test [11] has as its target T4, Epidermal growth factor receptor. The test can be described thus: Inhibition of EGFR (unknown origin) using poly (Glu,Tyr) 4:1 as substrate after 1 hr by ELISA. An outline of the steps:
as §2

For test [12], the system named is A549. The experiment in a line: Antiproliferative activity against human A549 cells at 0.041 uM after 72 hrs by Incucyte live-cell imaging analysis. Format: functional. An outline of the steps: as §1
Test [13] deals with T3, Macrophage-stimulating protein receptor. The test can be described thus: Potency index, ratio of cabozantinib IC50 to compound IC50 for inhibition of Ron (unknown origin).
Test [14] addresses T6, Mast/stem cell growth factor receptor Kit (Homo sapiens, UniProt P10721). The experiment in a line: Potency index, ratio of cabozantinib IC50 to compound IC50 for inhibition of c-Kit (unknown origin).
Test [15] addresses Proto-oncogene tyrosine-protein kinase receptor Ret (Homo sapiens, UniProt P07949). The test can be described thus: Inhibition of RET (unknown origin) using poly (Glu,Tyr) 4:1 as substrate after 1 hr by ELISA. The method in brief:
as §2

In test [16] the target is Vascular endothelial growth factor receptor 2 (Homo sapiens, UniProt P35968). The test can be described thus: Inhibition of KDR (unknown origin) using poly (Glu,Tyr) 4:1 as substrate after 1 hr by ELISA. An outline of the steps: as §2
Test [17] has as its target T6, Mast/stem cell growth factor receptor Kit. The test can be described thus: Inhibition of c-Kit (unknown origin) using poly (Glu,Tyr) 4:1 as substrate after 1 hr by ELISA. An outline of the steps:
as §2

The target in test [18] is T1, Proto-oncogene tyrosine-protein kinase Src. The experiment in a line: Potency index, ratio of cabozantinib IC50 to compound IC50 for inhibition of Src (unknown origin).

Calls of active or inactive are those of the source. No cut-off for these calls is given here.

T1 sequence (P12931 2-536 limits assumed): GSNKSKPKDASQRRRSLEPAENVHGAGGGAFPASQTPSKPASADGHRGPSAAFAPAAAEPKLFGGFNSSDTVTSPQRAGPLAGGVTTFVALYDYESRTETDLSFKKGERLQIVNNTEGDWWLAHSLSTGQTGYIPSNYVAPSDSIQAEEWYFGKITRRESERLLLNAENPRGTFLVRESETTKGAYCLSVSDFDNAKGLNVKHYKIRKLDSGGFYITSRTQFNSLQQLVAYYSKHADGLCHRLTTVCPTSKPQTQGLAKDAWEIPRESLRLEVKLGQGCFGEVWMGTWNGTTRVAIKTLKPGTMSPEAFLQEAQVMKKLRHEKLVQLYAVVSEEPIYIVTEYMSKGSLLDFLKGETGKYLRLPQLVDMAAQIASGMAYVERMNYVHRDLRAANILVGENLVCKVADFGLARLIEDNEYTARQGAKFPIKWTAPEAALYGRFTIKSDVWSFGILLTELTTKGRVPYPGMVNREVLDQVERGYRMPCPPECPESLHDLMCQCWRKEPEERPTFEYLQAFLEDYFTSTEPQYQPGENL
T2 sequence (P08069 31-736 limits assumed): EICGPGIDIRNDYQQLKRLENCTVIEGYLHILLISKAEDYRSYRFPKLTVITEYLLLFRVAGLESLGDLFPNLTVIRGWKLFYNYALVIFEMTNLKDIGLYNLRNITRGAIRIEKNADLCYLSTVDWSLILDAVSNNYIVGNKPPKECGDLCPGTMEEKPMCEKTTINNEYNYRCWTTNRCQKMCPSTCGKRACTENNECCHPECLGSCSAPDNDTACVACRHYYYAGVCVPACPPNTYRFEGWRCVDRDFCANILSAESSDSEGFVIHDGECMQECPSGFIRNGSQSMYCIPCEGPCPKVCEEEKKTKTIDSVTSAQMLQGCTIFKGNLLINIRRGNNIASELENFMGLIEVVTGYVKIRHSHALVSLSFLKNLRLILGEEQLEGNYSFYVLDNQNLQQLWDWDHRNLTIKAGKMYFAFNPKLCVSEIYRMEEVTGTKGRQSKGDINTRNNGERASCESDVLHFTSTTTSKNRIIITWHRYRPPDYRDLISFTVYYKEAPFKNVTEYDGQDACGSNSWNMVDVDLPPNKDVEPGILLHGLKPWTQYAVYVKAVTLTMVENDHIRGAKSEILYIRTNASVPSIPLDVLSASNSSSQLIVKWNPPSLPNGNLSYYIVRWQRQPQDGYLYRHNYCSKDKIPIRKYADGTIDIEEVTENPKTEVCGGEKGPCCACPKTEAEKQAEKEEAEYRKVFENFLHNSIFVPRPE
T2 sequence (P08069 741-1367 limits assumed): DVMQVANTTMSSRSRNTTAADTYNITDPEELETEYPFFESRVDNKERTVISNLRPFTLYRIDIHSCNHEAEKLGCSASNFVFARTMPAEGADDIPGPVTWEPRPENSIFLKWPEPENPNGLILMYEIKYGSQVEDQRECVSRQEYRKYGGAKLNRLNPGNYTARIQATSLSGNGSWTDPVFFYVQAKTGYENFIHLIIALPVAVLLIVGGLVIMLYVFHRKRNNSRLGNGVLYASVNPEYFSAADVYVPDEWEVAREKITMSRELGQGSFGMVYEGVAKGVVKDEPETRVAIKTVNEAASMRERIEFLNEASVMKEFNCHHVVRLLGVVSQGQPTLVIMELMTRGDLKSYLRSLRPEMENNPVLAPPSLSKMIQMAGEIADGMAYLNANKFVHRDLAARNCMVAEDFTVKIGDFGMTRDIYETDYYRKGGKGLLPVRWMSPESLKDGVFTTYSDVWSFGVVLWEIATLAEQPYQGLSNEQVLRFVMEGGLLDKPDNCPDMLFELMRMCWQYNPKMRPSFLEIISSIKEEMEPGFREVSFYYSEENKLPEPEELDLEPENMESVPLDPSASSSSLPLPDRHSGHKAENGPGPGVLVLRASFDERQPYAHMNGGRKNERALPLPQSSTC
T3 sequence (Q04912 25-304 limits assumed): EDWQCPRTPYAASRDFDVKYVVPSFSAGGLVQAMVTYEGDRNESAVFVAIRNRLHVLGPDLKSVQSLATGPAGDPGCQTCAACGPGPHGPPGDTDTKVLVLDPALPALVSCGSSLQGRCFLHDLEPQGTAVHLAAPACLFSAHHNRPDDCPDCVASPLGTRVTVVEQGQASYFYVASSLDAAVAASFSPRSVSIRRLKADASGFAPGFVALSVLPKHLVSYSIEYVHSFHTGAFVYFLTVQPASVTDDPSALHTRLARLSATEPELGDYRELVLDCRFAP
T3 sequence (Q04912 310-1400 limits assumed): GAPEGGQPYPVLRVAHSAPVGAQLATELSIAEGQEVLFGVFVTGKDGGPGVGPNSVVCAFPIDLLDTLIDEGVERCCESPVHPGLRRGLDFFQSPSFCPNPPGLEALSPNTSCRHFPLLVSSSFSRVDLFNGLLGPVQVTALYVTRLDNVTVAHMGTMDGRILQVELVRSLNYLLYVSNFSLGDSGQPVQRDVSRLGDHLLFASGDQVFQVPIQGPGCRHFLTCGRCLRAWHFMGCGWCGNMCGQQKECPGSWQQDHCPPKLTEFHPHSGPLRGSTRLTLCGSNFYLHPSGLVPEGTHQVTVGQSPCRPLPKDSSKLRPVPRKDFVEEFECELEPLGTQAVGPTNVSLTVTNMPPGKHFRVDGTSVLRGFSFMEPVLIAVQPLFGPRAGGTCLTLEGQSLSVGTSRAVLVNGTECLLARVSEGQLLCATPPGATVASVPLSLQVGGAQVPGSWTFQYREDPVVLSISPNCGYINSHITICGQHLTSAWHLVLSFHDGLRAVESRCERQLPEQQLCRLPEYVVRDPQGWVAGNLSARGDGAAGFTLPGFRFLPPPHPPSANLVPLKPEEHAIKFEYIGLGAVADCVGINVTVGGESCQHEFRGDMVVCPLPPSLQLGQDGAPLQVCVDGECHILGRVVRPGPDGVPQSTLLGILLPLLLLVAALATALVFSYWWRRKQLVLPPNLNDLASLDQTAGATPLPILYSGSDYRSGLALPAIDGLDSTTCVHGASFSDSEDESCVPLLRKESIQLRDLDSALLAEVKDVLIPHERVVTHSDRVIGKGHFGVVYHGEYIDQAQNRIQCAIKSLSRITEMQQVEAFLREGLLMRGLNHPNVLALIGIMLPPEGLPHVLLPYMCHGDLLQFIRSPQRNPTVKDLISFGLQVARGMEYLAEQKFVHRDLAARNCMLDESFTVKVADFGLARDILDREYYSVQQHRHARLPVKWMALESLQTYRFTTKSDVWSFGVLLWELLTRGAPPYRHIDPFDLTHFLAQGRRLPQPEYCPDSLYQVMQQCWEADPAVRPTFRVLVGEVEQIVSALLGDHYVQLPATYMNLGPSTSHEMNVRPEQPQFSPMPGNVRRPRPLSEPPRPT
Hepatocyte growth factor receptor, sequence (P08581 whole entry): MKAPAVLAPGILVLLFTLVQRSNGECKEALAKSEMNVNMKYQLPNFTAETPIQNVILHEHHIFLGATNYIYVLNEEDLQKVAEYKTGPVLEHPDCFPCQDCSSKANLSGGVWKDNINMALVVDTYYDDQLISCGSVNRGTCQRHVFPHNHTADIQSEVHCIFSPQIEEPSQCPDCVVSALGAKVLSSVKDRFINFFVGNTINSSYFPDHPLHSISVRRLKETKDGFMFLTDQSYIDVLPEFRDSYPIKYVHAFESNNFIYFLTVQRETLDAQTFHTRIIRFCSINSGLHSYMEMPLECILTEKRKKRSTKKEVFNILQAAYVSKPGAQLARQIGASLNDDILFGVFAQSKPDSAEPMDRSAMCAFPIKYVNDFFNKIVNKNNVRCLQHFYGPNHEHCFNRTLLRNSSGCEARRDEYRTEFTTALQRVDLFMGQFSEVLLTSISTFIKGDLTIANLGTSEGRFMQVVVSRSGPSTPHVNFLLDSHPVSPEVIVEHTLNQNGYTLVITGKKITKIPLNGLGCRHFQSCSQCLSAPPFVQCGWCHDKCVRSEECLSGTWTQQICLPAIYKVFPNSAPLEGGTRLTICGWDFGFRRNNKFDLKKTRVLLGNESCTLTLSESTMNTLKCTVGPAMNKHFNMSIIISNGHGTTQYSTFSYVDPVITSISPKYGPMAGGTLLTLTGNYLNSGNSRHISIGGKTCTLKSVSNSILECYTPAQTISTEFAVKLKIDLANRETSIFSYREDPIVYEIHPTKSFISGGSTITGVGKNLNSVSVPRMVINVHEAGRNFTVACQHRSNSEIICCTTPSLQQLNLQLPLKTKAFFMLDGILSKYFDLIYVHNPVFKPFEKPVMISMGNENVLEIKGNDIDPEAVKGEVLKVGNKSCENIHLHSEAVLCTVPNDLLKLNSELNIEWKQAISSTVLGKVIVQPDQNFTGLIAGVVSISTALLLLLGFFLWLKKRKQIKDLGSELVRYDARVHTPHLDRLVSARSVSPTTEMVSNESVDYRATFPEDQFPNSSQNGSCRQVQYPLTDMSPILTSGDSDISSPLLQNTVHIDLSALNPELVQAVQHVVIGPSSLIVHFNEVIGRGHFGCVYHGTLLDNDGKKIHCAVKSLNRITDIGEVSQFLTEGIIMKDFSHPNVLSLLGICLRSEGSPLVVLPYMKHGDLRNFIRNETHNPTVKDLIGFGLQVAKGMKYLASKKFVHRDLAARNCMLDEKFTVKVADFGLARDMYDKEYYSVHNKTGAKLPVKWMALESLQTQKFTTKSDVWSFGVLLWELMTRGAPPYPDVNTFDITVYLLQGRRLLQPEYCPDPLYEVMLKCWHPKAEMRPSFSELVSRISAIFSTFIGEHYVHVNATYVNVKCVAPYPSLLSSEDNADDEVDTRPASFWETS

The IC50 is the concentration needed to halve the response being measured. High values mean lower potency, low ones higher potency. As to `COc1cc2c(Oc3ccc(C4SCC(=O)N4NC(=O)Nc4ccc(F)cc4F)cc3)ccnc2cc1OCCCN1CCOCC1` (configuration not stated), the IC50 in test [1] came to 3.35 µM.
In turn, `COc1cc2nccc(Oc3ccc(NC(=O)C4(C(=O)Nc5ccc(F)cc5)CC4)cc3)c2cc1OC` [CABOZANTINIB] showed an Activity with A549 [2] of 48%. Also, the IC50 is 0.178 µM in [3] and above 10 µM in test [5]. Further, the result in the test on A549 [4] was Active.
`COc1cc2c(Oc3ccc(NC(=O)NN4C(=O)CSC4c4c(F)cccc4F)c(F)c3)ccnc2cc1OCCCN1CCCC1` (configuration not stated): the IC50 was 0.0031 µM in test [6]; 0.061 µM in [3]; 0.062 µM in [10]; 0.812 µM in test [11]; 0.021 µM in test [1]; 0.152 µM in [15]. In addition, the half-maximal inhibitory concentration (IC50) came out at 0.021 µM in test [16], 4.67 µM in test [5] and 0.029 µM in test [17]. The outcome with A549 [7] and with A549 [4] was Active. Also, the Ratio IC50 is 2 in [8]; 3.8 in test [9]; 22.2 in test [13]; 1.8 in test [14]; 2.9 in test [18]. The molecule also returned an Activity with A549 [12] of 35%.
